Data set [1] is classed as in vitro ADME, rat. The conditions noted are these: for detection of ZON metabolite in mucosal and serosal buffers: LC-MS/MS. A digest of the protocol: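 Everted 10 cm segments from male, nonpregnant female and gestation day 18–19 pregnant Sprague-Dawley rats: three small-intestine parts plus distal colon. Krebs Ringer bicarbonate, pH 7.4, 95% O₂/5% CO₂, 37°C. Mucosal 25 ml; serosal 25 ml circulated at 5 ml/min. Test compound 10 µM mucosal; both sides sampled 0–60 min. Negative-ESI LC-MS/MS against bile-derived glucuronide standards; mean ± S.D., six experiments.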

The conditions of data set [2]: after oral exposure, estimated; cited from earlier work.
The next data set concerns cell viability. The following applies: 10 µM, in vitro; cited from earlier work.
A further data set deals with estrogenic activity. The conditions noted are these: cited from earlier work.
[3] abbreviates: ZON 10 µM, 60 min, female colon.
[4] abbreviates: ZON 10 µM, 60 min, female proximal intestine.
[5] abbreviates: ZON 10 µM, 60 min, pregnant female proximal intestine.

Results on eight molecules are retold here after PMC7041979 (The Journal of Veterinary Medical Science, 2019).

Where only a bound is given, the exact number is not on record here.

As for `C[C@H]1CCCC(=O)CCCCCc2cc(O)cc(O)c2C(=O)O1` [ZAN, Zearalanone], the “detection of ZON metabolite in mucosal and serosal buffers” value (from here on “detection of ZON metabolite”) in data set [1] (ZON 10 µM, 60 min) was “too low to quantify”.

Consider `C[C@H]1CCCC(=O)CCC/C=C/c2cc(O)cc(O)c2C(=O)O1` [ZON, Zearalenone], for which, in data set [1] (ZON 10 µM in mucosal buffer, all segments), the “rate of disappearance of ZON from the mucosal compartment” value fell in the range of 100 to 200 nmol/h. For the same molecule, in data set [1] (ZON 10 µM, 60 min incubation, distal colon (highest)), the “amount of ZON transported from the mucosal side to the serosal side” value is given as “approximately 2 nmol”. For the same molecule, in data set [1] (both, rat, pH 7.4), the recovery at 60 min, 10 µM is over 80%. Further, the ZON uptake in data set [2] is listed as 80–85%. Moreover, the “effect on cell viability” value in the data set with cell viability is listed as “not to affect cell viability”.

As to `CC1CCCC(=O)CCCC=Cc2cc(OC3OC(C(=O)O)C(O)C(O)C3O)cc(OC3OC(C(=O)O)C(O)C(O)C3O)c2C(=O)O1` (stereo not drawn) [zearalenone diglucuronide, Zearalenone diglucuronide], the “detection of ZON metabolite” value in data set [1] (ZON 10 µM, 60 min) is “too low to quantify”.

For the molecule `C[C@H]1CCC[C@H](O)CCC/C=C/c2cc(O)cc(O)c2C(=O)O1` [α-ZOL, α-Zearalenol], in data set [1] (ZON 10 µM, 60 min), the “α-ZOL transport to the mucosal side relative to transport to the serosal side” value is “approximately 6 times”. Moreover, the α-ZOL mucosal excretion in data set [1] (ZON 10 µM, 60 min, at most, over all segments) is at most 0.3 nmol. In addition, the “α-ZOL transport to the serosal side, maximum” value in data set [1] (ZON 10 µM, 60 min, colon) is listed as “approximately 0.05 nmol”. In addition, in the data set on estrogenic activity, the “estrogenic activity relative to ZON” value is “three times more potent”.

For the molecule `C[C@H]1CCC[C@@H](O)CCC/C=C/c2cc(O[C@@H]3O[C@H](C(=O)O)[C@@H](O)[C@H](O)[C@H]3O)cc(O)c2C(=O)O1` [α-ZOL-GA, α-Zearalenol glucuronide], in data set [1] (setting [3]), the “α-ZOL-GA mucosal excretion, minimum” value was found to be 20.09 nmol. Also, in data set [1] (setting [4]), the “α-ZOL-GA serosal transport, minimum” value came to 2.84 nmol. Also, the “α-ZOL-GA serosal transport, maximum” value in data set [1] (ZON 10 µM, 60 min, pregnant female colon) is recorded as 36.15 nmol. Also, in data set [1] (setting [5]), the “α-ZOL-GA mucosal excretion, maximum” value came to 60.02 nmol.

As for `C[C@H]1CCC[C@H](O)CCC/C=C/c2cc(O[C@@H]3O[C@H](C(=O)O)[C@@H](O)[C@H](O)[C@H]3O)cc(O)c2C(=O)O1` [β-ZOL-GA, β-Zearalenol glucuronide], in data set [1] (ZON 10 µM, 60 min), the “detection of ZON metabolite” value is “too low to quantify”.

Consider Zearalenone glucuronide [ZON-GA], for which, in data set [1] (setting [3]), the “ZON-GA mucosal excretion, minimum” value was 22.55 nmol and the “ZON-GA serosal transport, maximum” value is reported as 49.94 nmol. In addition, the “ZON-GA serosal transport, minimum” value in data set [1] (setting [4]) is listed as 1.64 nmol. Further, in data set [1] (setting [5]), the “ZON-GA mucosal excretion, maximum” value was 85.39 nmol.

In the case of β-Zearalenol [β-ZOL], the “detection of ZON metabolite” value in data set [1] (ZON 10 µM, 60 min) was “too low to quantify”.
